Key:
[1] = Time taken by the compound to achieve maximum plasma concentration at a 1 mg/kg oral dose in male and female Beagle dogs.; assay type: ADME, organism-based, Canis lupus familiaris; parameters: dose 1 mg/kg, route oral; details: both, dog
Procedure, shortened: (§1)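 Male and female beagle dogs given a single 1 mgA/kg oral dose (free base equivalents). Plasma profile gave Cmax, Tmax and apparent oral t1/2.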

[2] = Maximum plasma concentration at a 1 mg/kg oral dose in male and female Beagle dogs.; assay type: ADME, organism-based, Canis lupus familiaris; parameters: dose 1 mg/kg, route oral; details: both, dog; procedure, shortened: as §1
[3] = Plasma clearance was determined in canine following intravenous (iv) administration of drug (1 mg/kg).; assay type: ADME, organism-based, Canis lupus familiaris; details: dog
Procedure, shortened: (§2)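 Male beagle dogs given 1 mg/kg intravenously. Plasma sampling gave clearance, volume of distribution and elimination half-life, with half-life calculated over 0–8 h.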

Rattus norvegicus [4] = species: Rattus norvegicus; assay: In vitro effective concentration required for 50% stimulation of GH release in rat pituitary cell cultures.; assay type: functional; details: Pituitary gland cell
Procedure, shortened: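 Rat pituitary cell cultures exposed to compound. Released GH was quantified by rat-specific double-antibody radioimmunoassay. EC50 is the average of triplicate experiments.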

[5] = Plasma elimination half-life was determined in female Sprague-Dawley rats following intravenous (iv) administration of drug (1 mg/kg).; assay type: ADME, organism-based; details: rat
Procedure, shortened: (§3)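 Female Sprague–Dawley rats given a 1 mgA/kg (free base equivalents) iv dose. Plasma drug levels gave mean Vd, CL and t1/2.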

[6] = Maximum plasma concentration at a 1 mg/kg oral dose in female Sprague-Dawley rats; assay type: ADME, organism-based; parameters: dose 1 mg/kg, route oral; details: rat
Procedure, shortened: (§4)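 Female Sprague–Dawley rats dosed orally at 1 mgA/kg (free base equivalents). Plasma concentration–time profile gave Cmax, Tmax and apparent oral t1/2.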

[7] = (§5) Oral half life was determined; assay type: ADME, organism-based; details: rat, in vivo; procedure, shortened: as §4
[8] = Plasma clearance was determined in female Sprague-Dawley rats following intravenous (iv) administration of drug (1 mg/kg).; assay type: ADME, organism-based; details: rat; procedure, shortened: as §3
[9] = Volume of distribution was determined in female Sprague-Dawley rats following intravenous (iv) administration of drug (1 mg/kg).; assay type: ADME, organism-based; details: rat, in vivo; procedure, shortened: as §3
[10] = Lipophilicity by octanol water distribution coefficient; assay type: physicochemical
Rattus norvegicus [11] = assay: In vivo effective dose required for 50% stimulation of GH release in anesthetized rat model.; assay type: functional
Procedure, shortened: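 Anesthetized Wistar rats given compound iv, with GH release as read-out. ED50 (mg/kg) is the average of triplicate experiments.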

[12] = (§6) Bioavailability; assay type: ADME, organism-based, Canis lupus familiaris; details: dog, in vivo
Procedure, shortened: (§7)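 Bioavailability of the free base from a 1 mgA/kg oral dose compared with a 1 mgA/kg iv dose. Measured in female Sprague–Dawley rats and in male and female beagle dogs.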

[13] = as §6; assay type: ADME, organism-based; details: rat, in vivo; procedure, shortened: as §7
[14] = target: Growth hormone secretagogue receptor type 1 (Homo sapiens, UniProt Q92847); assay: In vitro binding affinity against human type 1a growth hormone secretagogue receptor (hGHS-R1a), using [125I]ghrelin as radioligand.
Procedure, shortened: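 Competitive displacement of [125I]-ghrelin from membranes of HEK293 cells over-expressing hGHS-R1a. Ki values are the average of duplicate experiments.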

[15] = as §5; assay type: ADME, organism-based, Canis lupus familiaris; details: dog, in vivo; procedure, shortened: as §4
[16] = Time taken by the compound to achieve maximum plasma concentration at a 1 mg/kg oral dose in female Sprague-Dawley rats; assay type: ADME, organism-based; parameters: dose 1 mg/kg, route oral; details: rat; procedure, shortened: as §4
[17] = Volume of distribution was determined in canine following intravenous (iv) administration of drug (1 mg/kg).; assay type: ADME, organism-based, Canis lupus familiaris; details: dog, in vivo; procedure, shortened: as §2
[18] = Plasma elimination half-life (08 h) was determined in canine following intravenous (iv) administration (1 mg/kg).; assay type: ADME, organism-based, Canis lupus familiaris; details: dog; procedure, shortened: as §2

Chain of Growth hormone secretagogue receptor type 1 (Q92847 whole entry): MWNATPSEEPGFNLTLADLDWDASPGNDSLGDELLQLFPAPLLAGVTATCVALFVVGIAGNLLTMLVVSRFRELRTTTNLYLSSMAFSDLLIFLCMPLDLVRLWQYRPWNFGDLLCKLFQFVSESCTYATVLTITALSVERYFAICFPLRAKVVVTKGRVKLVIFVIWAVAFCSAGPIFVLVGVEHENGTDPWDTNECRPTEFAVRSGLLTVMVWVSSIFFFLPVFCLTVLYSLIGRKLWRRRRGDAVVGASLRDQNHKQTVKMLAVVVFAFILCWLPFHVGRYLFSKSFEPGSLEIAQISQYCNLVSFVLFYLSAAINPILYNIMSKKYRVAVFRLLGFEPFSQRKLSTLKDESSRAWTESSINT

CC(C)(N)C(=O)N[C@H](COCc1ccc(F)cc1F)C(=O)N1CCC2=NN(CC(F)(F)F)C(=O)[C@]2(Cc2ccccn2)C1
Tmax [1]: 1.3 h | Cmax [2]: 260 ng/mL | clearance [3]: 5.3 mL/min/kg | EC50 (Rattus norvegicus [4]): 3 nM | half-life [5]: 1.9 h | Cmax [6]: 88 ng/mL | half-life [7]: 3.9 h | clearance [8]: 46 mL/min/kg | Vd [9]: 4.9 L/kg | logD [10]: 1.6 | ED50 (Rattus norvegicus [11]): 0.1 mg/kg | bioavailability [12]: 77% | bioavailability [13]: 59% | Ki [14]: 5 nM | half-life [15]: 4.2 h | Tmax [16]: 0.25 h | Vd [17]: 1.5 L/kg | half-life [18]: 3.7 h

CN1N=C2CCN(C(=O)[C@@H](COCc3ccc(F)c(F)c3)NC(=O)C(C)(C)N)CC2(Cc2ccccc2)C1=O (stereo not given in full)
clearance [3]: 17 mL/min/kg | EC50 (Rattus norvegicus [4]): 10 nM | logD [10]: 1.7 | ED50 (Rattus norvegicus [11]): 0.3 mg/kg | Ki [14]: 18 nM | Vd [17]: 3.5 L/kg | half-life [18]: 2.7 h

CC(C)(N)C(=O)N[C@H](COCc1ccc(F)c(F)c1)C(=O)N1CCC2=NN(CC(F)(F)F)C(=O)C2(Cc2ccccc2)C1 (stereo not given in full)
clearance [3]: 13 mL/min/kg | EC50 (Rattus norvegicus [4]): 2 nM | logD [10]: 3 | ED50 (Rattus norvegicus [11]): > 10 mg/kg | Ki [14]: 0.45 nM | Vd [17]: 5.1 L/kg | half-life [18]: 4.7 h

CC(C)(N)C(=O)N[C@H](COCc1ccccc1)C(=O)N1CCC2=NN(C(C)(C)C)C(=O)C2(Cc2ccccc2)C1 (stereo not given in full)
clearance [3]: 13 mL/min/kg | logD [10]: 2.9 | Vd [17]: 2.2 L/kg | half-life [18]: 2.5 h

CC(C)(N)C(=O)N[C@H](COCc1ccc(F)c(F)c1)C(=O)N1CCC2=NN(C(C)(C)C)C(=O)C2(Cc2ccccc2)C1 (stereo not given in full)
clearance [3]: 19 mL/min/kg | EC50 (Rattus norvegicus [4]): 4 nM | logD [10]: 2.9 | ED50 (Rattus norvegicus [11]): > 10 mg/kg | Ki [14]: 0.34 nM | Vd [17]: 5.9 L/kg | half-life [18]: 3.9 h

CN1N=C2CCN(C(=O)[C@@H](COCc3ccccc3)NC(=O)C(C)(C)N)C[C@@]2(Cc2ccccc2)C1=O [CAPROMORELIN]
clearance [3]: 19 mL/min/kg | EC50 (Rattus norvegicus [4]): 3 nM | logD [10]: 1.7 | ED50 (Rattus norvegicus [11]): 0.05 mg/kg | Ki [14]: 7 nM | Vd [17]: 2 L/kg | half-life [18]: 1.3 h
